# Reference: ChEMBL document CHEMBL4368872, “Synthesis and anticonvulsant activity of phenoxyacetyl derivatives of amines, including aminoalkanols and amino acids” (Medchemcomm, 2018)
# The source made the active and inactive calls. The rule behind the calls is not given here.
# Assays:
# [1] = Neurotoxicity in CF-1 mouse at 30 mg/kg, ip measured after 4 hrs by rotarod test; assay type: toxicity, organism-based; details: in vivo
# Outline: (§1)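 Mice dosed i.p. were placed on a 1 in. knurled rod turning at 6 rpm. Toxicity was scored as failure to keep balance for at least 1 min, i.e. falling off three or more times. Results are reported as animals showing toxicity / animals tested at each time point.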
# [2] = Neurotoxicity in Sprague-Dawley rat at 30 mg/kg, po measured after 1 hr by rotarod test; assay type: toxicity, organism-based; details: in vivo
# Outline: (§2)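 Rat neurotoxicity after i.p. or p.o. dosing was scored as animals impaired / animals tested at each time point. For p.o. dosing, TD50 was obtained by probit analysis.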
# Mus musculus [3] = assay: Anticonvulsant activity in CF-1 mouse model of subcutaneous pentylenetetrazole-induced seizure assessed as reduction in convulsions at 30 mg/kg, ip measured at 0.5 hrs post dose; assay type: functional, organism-based
# Outline: (§3)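 Mice dosed i.p., then given pentylenetetrazole 85 mg/kg in 0.9% NaCl s.c. into the posterior midline of the neck. Seizures watched for at least 30 min. Scored as protected / tested at 0.5 and 4 h.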
# Mus musculus [4] = assay: Anticonvulsant activity in CF-1 mouse model of subcutaneous pentylenetetrazole-induced seizure assessed as reduction in convulsions at 30 mg/kg, ip measured at 4 hrs post dose; assay type: functional, organism-based; outline: as §3
# Rattus norvegicus [5] = assay: Anticonvulsant activity in Sprague-Dawley rat model of maximal electroshock-induced seizure assessed as suppression of tonic hind limb extension at 30 mg/kg, po measured at 2 hrs post dose; assay type: functional, organism-based
# Outline: (§4)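 Rats given 30 mg/kg p.o. and tested by maximal electroshock at 150 mA. Scored as number protected / number tested (4 per group) at 0.25, 0.5, 1, 2 and 4 h after dosing.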
# [6] = Neurotoxicity in Sprague-Dawley rat at 30 mg/kg, po measured after 2 hrs by rotarod test; assay type: toxicity, organism-based; details: in vivo; outline: as §2
# Mus musculus [7] = assay: Anticonvulsant activity in CF-1 mouse model of subcutaneous pentylenetetrazole-induced seizure assessed as reduction in convulsions at 300 mg/kg, ip measured at 0.5 hrs post dose; assay type: functional, organism-based; outline: as §3
# [8] = Neurotoxicity in CF-1 mouse at 300 mg/kg, ip measured after 4 hrs by rotarod test; assay type: toxicity, organism-based; details: in vivo; outline: as §1
# Mus musculus [9] = assay: Anticonvulsant activity in CF-1 mouse model of subcutaneous pentylenetetrazole-induced seizure assessed as reduction in convulsions at 300 mg/kg, ip measured at 4 hrs post dose; assay type: functional, organism-based; outline: as §3
# Mus musculus [10] = assay: Anticonvulsant activity in CF-1 mouse model of maximal electroshock-induced seizure assessed as suppression of tonic hind limb extension at 30 mg/kg, ip measured at 0.5 hrs post dose; assay type: functional, organism-based
# Outline: (§5)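 Mice dosed i.p. and given maximal electroshock at 50 mA. Read-out is protection, reported as number protected / number tested at 0.25, 0.5, 1 and 4 h after dosing.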
# Mus musculus [11] = assay: Anticonvulsant activity in CF-1 mouse model of maximal electroshock-induced seizure assessed as suppression of tonic hind limb extension at 300 mg/kg, ip measured at 0.5 hrs post dose; assay type: functional, organism-based; outline: as §5
# Rattus norvegicus [12] = assay: Anticonvulsant activity in Sprague-Dawley rat model of maximal electroshock-induced seizure assessed as suppression of tonic hind limb extension at 30 mg/kg, po measured at 4 hrs post dose; assay type: functional, organism-based; outline: as §4
# Mus musculus [13] = assay: Anticonvulsant activity in CF-1 mouse model of maximal electroshock-induced seizure assessed as suppression of tonic hind limb extension at 30 mg/kg, ip measured at 4 hrs post dose; assay type: functional, organism-based; outline: as §5
# Mus musculus [14] = assay: Anticonvulsant activity in CF-1 mouse model of subcutaneous pentylenetetrazole-induced seizure assessed as reduction in convulsions at 100 mg/kg, ip measured at 4 hrs post dose; assay type: functional, organism-based; outline: as §3
# Mus musculus [15] = assay: Anticonvulsant activity in CF-1 mouse model of maximal electroshock-induced seizure assessed as suppression of tonic hind limb extension at 100 mg/kg, ip measured at 4 hrs post dose; assay type: functional, organism-based; outline: as §5
# [16] = Neurotoxicity in CF-1 mouse at 30 mg/kg, ip measured after 0.5 hrs by rotarod test; assay type: toxicity, organism-based; details: in vivo; outline: as §1
# Rattus norvegicus [17] = assay: Anticonvulsant activity in Sprague-Dawley rat model of maximal electroshock-induced seizure assessed as suppression of tonic hind limb extension at 30 mg/kg, po measured at 1 hr post dose; assay type: functional, organism-based; outline: as §4
# [18] = Neurotoxicity in Sprague-Dawley rat at 30 mg/kg, po measured after 4 hrs by rotarod test; assay type: toxicity, organism-based; details: in vivo; outline: as §2
# [19] = Neurotoxicity in Sprague-Dawley rat at 30 mg/kg, po measured after 0.25 hrs by rotarod test; assay type: toxicity, organism-based; details: in vivo; outline: as §2
# [20] = Neurotoxicity in CF-1 mouse at 100 mg/kg, ip measured after 4 hrs by rotarod test; assay type: toxicity, organism-based; details: in vivo; outline: as §1
# [21] = Neurotoxicity in CF-1 mouse at 300 mg/kg, ip measured after 0.5 hrs by rotarod test; assay type: toxicity, organism-based; details: in vivo; outline: as §1
# [22] = Neurotoxicity in Sprague-Dawley rat at 30 mg/kg, po measured after 0.5 hrs by rotarod test; assay type: toxicity, organism-based; details: in vivo; outline: as §2
# Mus musculus [23] = assay: Anticonvulsant activity in CF-1 mouse model of subcutaneous pentylenetetrazole-induced seizure assessed as reduction in convulsions at 100 mg/kg, ip measured at 0.5 hrs post dose; assay type: functional, organism-based; outline: as §3
# Mus musculus [24] = assay: Anticonvulsant activity in CF-1 mouse model of maximal electroshock-induced seizure assessed as suppression of tonic hind limb extension at 300 mg/kg, ip measured at 4 hrs post dose; assay type: functional, organism-based; outline: as §5
# Salmonella typhimurium [25] = assay: Antimutagenic activity against Salmonella typhimurium TA1535 assessed as inhibition of NaN3-induced mutation at 500 ug/plate preincubated for 30 mins followed by top agar addition and measured after 48 hrs in presence of liver S9 fraction by Ames test relative to control; assay type: organism-based; details: salmonella enterica subsp. enterica serovar typhimurium, s9, 48 h
# Salmonella typhimurium [26] = assay: Antimutagenic activity against Salmonella typhimurium TA1535 assessed as inhibition of NaN3-induced mutation at 50 ug/plate preincubated for 30 mins followed by top agar addition and measured after 48 hrs in presence of liver S9 fraction by Ames test relative to control; assay type: organism-based; details: salmonella enterica subsp. enterica serovar typhimurium, s9, 48 h
# [27] = Mutagenicity in Salmonella typhimurium TA100 assessed as mutagenicity index at 50 to 500 ug/plate preincubated for 30 mins followed by top agar addition and measured after 48 hrs in absence of liver S9 fraction by Ames test; assay type: toxicity; details: salmonella enterica subsp. enterica serovar typhimurium, s9, 48 h
# Outline: (§6)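 Ames plate incorporation in S. typhimurium TA100 or TA1535, with or without S9. Overnight culture, compound in DMSO (50–500 µg per plate) and buffer or S9 mix preincubated 30 min at 37 °C, then top agar on glucose minimal agar. Incubated 48 h at 37 °C, revertants counted in triplicate. Vehicle negative control; NaN3 (−S9) and 2AA (+S9) positive controls. MI = revertants with compound / negative-control revertants; MI ≥ 2 with dose-response counts as positive.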
# [28] = Neurotoxicity in CF-1 mouse at 100 mg/kg, ip measured after 0.5 hrs by rotarod test; assay type: toxicity, organism-based; details: in vivo; outline: as §1
# [29] = Neurotoxicity in CF-1 mouse at 100 mg/kg, ip measured after 1 hr by rotarod test; assay type: toxicity, organism-based; details: in vivo; outline: as §1
# Salmonella typhimurium [30] = assay: Antimutagenic activity against Salmonella typhimurium TA100 assessed as inhibition of NaN3-induced mutation at 250 ug/plate preincubated for 30 mins followed by top agar addition and measured after 48 hrs in presence of liver S9 fraction by Ames test relative to control; assay type: organism-based; details: salmonella enterica subsp. enterica serovar typhimurium, s9, 48 h
# [31] = Mutagenicity in Salmonella typhimurium TA100 assessed as mutagenicity index at 50 to 500 ug/plate preincubated for 30 mins followed by top agar addition and measured after 48 hrs in presence of liver S9 fraction by Ames test; assay type: toxicity, subcellular; details: salmonella enterica subsp. enterica serovar typhimurium, s9, 48 h; outline: as §6
# Salmonella typhimurium [32] = assay: Antimutagenic activity against Salmonella typhimurium TA1535 assessed as inhibition of NaN3-induced mutation at 250 ug/plate preincubated for 30 mins followed by top agar addition and measured after 48 hrs in presence of liver S9 fraction by Ames test relative to control; assay type: organism-based; details: salmonella enterica subsp. enterica serovar typhimurium, s9, 48 h
# Mus musculus [33] = assay: Anticonvulsant activity in CF-1 mouse model of maximal electroshock-induced seizure assessed as suppression of tonic hind limb extension at 100 mg/kg, ip measured at 1 hr post dose; assay type: functional, organism-based; outline: as §5
# Salmonella typhimurium [34] = assay: Antimutagenic activity against Salmonella typhimurium TA100 assessed as inhibition of NaN3-induced mutation at 50 ug/plate preincubated for 30 mins followed by top agar addition and measured after 48 hrs in presence of liver S9 fraction by Ames test relative to control; assay type: organism-based; details: salmonella enterica subsp. enterica serovar typhimurium, s9, 48 h
# Salmonella typhimurium [35] = assay: Antimutagenic activity against Salmonella typhimurium TA1535 assessed as inhibition of NaN3-induced mutation at 100 ug/plate preincubated for 30 mins followed by top agar addition and measured after 48 hrs in presence of liver S9 fraction by Ames test relative to control; assay type: organism-based; details: salmonella enterica subsp. enterica serovar typhimurium, s9, 48 h
# Salmonella typhimurium [36] = assay: Antimutagenic activity against Salmonella typhimurium TA100 assessed as inhibition of NaN3-induced mutation at 500 ug/plate preincubated for 30 mins followed by top agar addition and measured after 48 hrs in presence of liver S9 fraction by Ames test relative to control; assay type: organism-based; details: salmonella enterica subsp. enterica serovar typhimurium, s9, 48 h
# Mus musculus [37] = assay: Anticonvulsant activity in CF-1 mouse model of maximal electroshock-induced seizure assessed as suppression of tonic hind limb extension at 100 mg/kg, ip measured at 0.5 hrs post dose; assay type: functional, organism-based; outline: as §5
# Salmonella typhimurium [38] = assay: Antimutagenic activity against Salmonella typhimurium TA100 assessed as inhibition of NaN3-induced mutation at 100 ug/plate preincubated for 30 mins followed by top agar addition and measured after 48 hrs in presence of liver S9 fraction by Ames test relative to control; assay type: organism-based; details: salmonella enterica subsp. enterica serovar typhimurium, s9, 48 h
# [39] = Mutagenicity in Salmonella typhimurium TA1535 assessed as mutagenicity index at 50 to 500 ug/plate preincubated for 30 mins followed by top agar addition and measured after 48 hrs in absence of liver S9 fraction by Ames test; assay type: toxicity; details: salmonella enterica subsp. enterica serovar typhimurium, s9, 48 h; outline: as §6
# [40] = Mutagenicity in Salmonella typhimurium TA1535 assessed as mutagenicity index at 50 to 500 ug/plate preincubated for 30 mins followed by top agar addition and measured after 48 hrs in presence of liver S9 fraction by Ames test; assay type: toxicity, subcellular; details: salmonella enterica subsp. enterica serovar typhimurium, s9, 48 h; outline: as §6
Structure (SMILES),Activity [1],Activity (Mus musculus [3]),Activity (Mus musculus [4]),Activity (Mus musculus [7]),Activity [8],Activity (Mus musculus [9]),Activity (Mus musculus [10]),Activity (Mus musculus [11]),Activity (Mus musculus [13]),Activity (Mus musculus [14]),Activity (Mus musculus [15]),Activity [16],Activity [20],Activity [21],Activity (Mus musculus [23]),Activity (Mus musculus [24]),further results
CNC(=O)C(C)NC(=O)COc1c(C)cccc1C (stereo unspecified),Non-Toxic,inactive,inactive,inactive,Non-Toxic,inactive,inactive,Active,inactive,inactive,inactive,Non-Toxic,Non-Toxic,Toxic,inactive,inactive,Activity [2]: Non-Toxic; Activity (Rattus norvegicus [5]): inactive; Activity [6]: Non-Toxic; Activity (Rattus norvegicus [12]): inactive; Activity (Rattus norvegicus [17]): inactive; Activity [18]: Non-Toxic; Activity [19]: Non-Toxic; Activity [22]: Non-Toxic
CC[C@@H](CO)NC(=O)COc1c(C)cccc1C,Non-Toxic,inactive,inactive,inactive,Non-Toxic,inactive,inactive,Active,inactive,inactive,inactive,Non-Toxic,Non-Toxic,Toxic,inactive,inactive,inhibition (INH) (Salmonella typhimurium [25]): 24%; inhibition (INH) (Salmonella typhimurium [26]): 12%; Activity index [27]: 0.7 to 1.7; Activity [28]: Non-Toxic; Activity [29]: Non-Toxic; inhibition (INH) (Salmonella typhimurium [30]): 28%; Activity index [31]: 0.7 to 1.7; inhibition (INH) (Salmonella typhimurium [32]): 19%; Activity (Mus musculus [33]): inactive; inhibition (INH) (Salmonella typhimurium [34]): 26%; inhibition (INH) (Salmonella typhimurium [35]): 22%; inhibition (INH) (Salmonella typhimurium [36]): 43%; Activity (Mus musculus [37]): inactive; inhibition (INH) (Salmonella typhimurium [38]): 34%; Activity index [39]: 0.7 to 1.7; Activity index [40]: 0.7 to 1.7
